# Published values gathered from unrelated publications.
# Protocols differ between the studies behind these lines.
# Target: Serine/threonine-protein kinase PLK3 (PLK3, Homo sapiens, UniProt Q9H4B4)
SMILES,assay,setting,endpoint,result
O=C(N1CCS(=O)(=O)CC1)N1C[C@H](c2ccc(OC(F)(F)F)cc2)C[C@H](c2nc(C3CC3)no2)C1,"cell-free assay, competition with immobilised ligand",1 µM,remaining binding,98%
Cc1cc(NC(=O)c2cccc3cc(-c4cccc5[nH]nc(N)c45)ccc23)ccc1F,"enzyme activity, inhibitor",0.1 µM,activity vs control,92%
Cc1cnc(NC2CCOCC2)nc1-n1cnc(C(=O)NC(CN)c2cc(F)cc(Cl)c2)c1 (centres unmarked),"enzyme activity, inhibitor, radiometric",1 µM,remaining activity,88%
O=c1cc(N2CCOCC2)oc2c(-c3ccccc3)cccc12,cell-free assay,0.5 µM,remaining signal,71.9%
COc1cc2ncnc(Nc3ccc(Oc4ccccc4)cc3C)c2cc1OC,"enzyme activity, inhibitor",1 µM,inhibition,-1%
Nc1ncnc2occ(-c3ccc(NC(=O)Nc4cc(C(F)(F)F)ccc4F)cc3)c12,"cell-free assay, inhibitor",20 µM,remaining signal,0.05%
CNC(=O)c1cc(Oc2ccc(NC(=O)Nc3ccc(Cl)c(C(F)(F)F)c3)cc2)ccn1,"enzyme activity, inhibitor",0.3 µM,inhibition,-12%
O=C(Nc1cnn(-c2csc(C(=O)NC3COC3)c2)c1)Nc1ccccc1Cl,"enzyme activity, inhibitor",5 µM,remaining activity,96.1%
C[C@@]1(Cc2ccc(C#N)cc2)C(=O)N(c2cc(Cl)cc(Cl)c2)c2ncc(C(=O)NC3(c4nc(C5CCC5)no4)CC3)n21,"cell-free assay, competition with immobilised ligand",1 µM,remaining binding,100%
CCN(CC)CCNC(=O)c1c(C)[nH]c(/C=C2\C(=O)Nc3ccc(F)cc32)c1C,"enzyme activity, inhibitor",10 µM,inhibition,-4%
CNC(=O)Nc1ccc2c(c1)[C@@]1(CC2)OC(=O)N(CC(=O)N(Cc2ccc(F)cc2)[C@@H](C)C(F)(F)F)C1=O,"cell-free assay, competition with immobilised ligand",1 µM,remaining binding,84%
Cc1ccc(C(=O)NCc2ccsc2)cc1C#Cc1cn(C(C)C)c2ncnc(N)c12,"enzyme activity, inhibitor",1 µM,activity vs control,118%
CSc1cccnc1N1CCN(Cc2nc3ccccc3[nH]2)CC1,"cell-free assay, competition with immobilised ligand",1 µM,remaining binding,80%
O=C1NC(=O)c2cc(Nc3ccc(F)cc3)c(Nc3ccc(F)cc3)cc21,cell-free assay,0.5 µM,remaining signal,98%
Cc1ccc(NC(=O)c2ccc(C)c(C(F)(F)F)c2)cc1C#Cc1nn(C2CCC(O)CC2)c2ncnc(N)c12 (centres unmarked),cell-free assay,10 µM,remaining signal,93%
COc1cc(Cl)c(C(=O)N[C@@H](CN[C@H]2CC[C@@H](N)CC2)Cc2ccc(C#N)cc2)cc1-c1ccc(CN[C@H](C)c2ccc(C)cc2)o1,"enzyme activity, inhibitor",1 µM,remaining activity,105%
Nc1cnc(N2CCc3cc(S(=O)(=O)Nc4c(F)cc(Cl)cc4F)cc(N4CCCC4=O)c32)nc1,"cell-free assay, competition with immobilised ligand",1 µM,remaining binding,100%
